Measurements as given in ChEMBL document CHEMBL1143889, “N-Phenyl and N-phenylalkyl-maleimides acting against Candida spp.: time-to-kill, stability, interaction with maleamic acids” (2008).
In brackets after ≈: the same amount, converted by molar mass. Activity calls are given as the source filed them. The calls are words filed in the database; no cut-off is given here.

Legend:
Candida tropicalis = assay: Antifungal activity against Candida tropicalis C 137-1997 after 48 hrs by CLSI M27-A2 method; type: functional
In short: (§1)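 Broth microdilution per CLSI M27-A2 in RPMI-1640, with twofold dilutions giving final 250–0.98 µg/mL. The inoculum was modified to 1–5 × 10⁴ CFU/mL instead of 1–5 × 10³, with ketoconazole and amphotericin B as positive controls. MIC was the lowest concentration giving total growth inhibition, read visually. Strains were grown on Sabouraud-chloramphenicol agar for 24 h at 37 °C.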

Candida albicans [1] = assay: Antifungal activity against Candida albicans ATCC 10231 pre-incubated for 2 days analysed after 24 hrs by CLSI M27-A2 method; type: functional
In short: (§2)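 Twofold maleimide dilutions (1000–0.98 µg/mL) in complete M27-A2 medium without inoculum were held at 37 °C, with one plate row filled on each of 7 consecutive days to give 0–7 days of pre-incubation. All wells were then inoculated with C. albicans ATCC 10231 at 1–5 × 10⁴ CFU/mL and incubated for 24 h at 37 °C. MIC was read per row, in duplicate.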

Candida albicans [2] = assay: Antifungal activity against Candida albicans ATCC 10231 pre-incubated for 6 days analysed after 24 hrs by CLSI M27-A2 method; type: functional; in short: as §2
Candida albicans [3] = assay: Antifungal activity against Candida albicans C 127-2000 after 48 hrs by CLSI M27-A2 method; type: functional; in short: as §1
Pichia kudriavzevii = assay: Antifungal activity against Candida krusei C 117-2000 after 48 hrs by CLSI M27-A2 method; type: functional; in short: as §1
Candida albicans [4] = assay: Antifungal activity against Candida albicans ATCC 10231 within 90 mins by time-to-kill study; type: functional, organism-based
In short: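 C. albicans ATCC 10231 (2–2.5 × 10⁴ CFU/mL) in 5 mL RPMI-1640 was exposed to 1× MFC of compound at 37 °C with agitation. 10 µL samples taken at 0, 30, 60, 90 and 120 min, and at 4, 8, 12 and 24 h, were plated on drug-free SDA and colonies counted after 24–48 h at 37 °C. Run in duplicate.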

Candida albicans [5] = assay: Antifungal activity against Candida albicans ATCC 10231 after 24 hrs by CLSI M27-A2 method; type: functional; settings: ATCC 10231, 24 h; in short: as §1
Nakaseomyces glabratus = assay: Antifungal activity against Candida glabrata C 115-2000 after 48 hrs by CLSI M27-A2 method; type: functional; in short: as §1
Candida albicans [6] = assay: Antifungal activity against Candida albicans ATCC 10231 pre-incubated for 4 days analysed after 24 hrs by CLSI M27-A2 method; type: functional; in short: as §2
Candida albicans [7] = assay: Antifungal activity against Candida albicans ATCC 10231 pre-incubated for 5 days analysed after 24 hrs by CLSI M27-A2 method; type: functional; in short: as §2
Candida albicans [8] = assay: Antifungal activity against Candida albicans C 125-2000 after 48 hrs by CLSI M27-A2 method; type: functional; in short: as §1
Candida albicans [9] = assay: Antifungal activity against Candida albicans C 128-2000 after 48 hrs by CLSI M27-A2 method; type: functional; in short: as §1
Candida albicans [10] = assay: Antifungal activity against Candida albicans C 126-2000 after 48 hrs by CLSI M27-A2 method; type: functional; in short: as §1
Candida parapsilosis = assay: Antifungal activity against Candida parapsilosis C 124-2000 after 48 hrs by CLSI M27-A2 method; type: functional; settings: Lodderomyces parapsilosis; in short: as §1
Clavispora lusitaniae = assay: Antifungal activity against Candida lusitaniae C 131-2000 after 48 hrs by CLSI M27-A2 method; type: functional; in short: as §1
Candida albicans [11] = assay: Antifungal activity against Candida albicans C 129-2000 after 48 hrs by CLSI M27-A2 method; type: functional; in short: as §1
Torulaspora delbrueckii = assay: Antifungal activity against Candida coliculosa C 122-2000 after 48 hrs by CLSI M27-A2 method; type: functional; in short: as §1
Kluyveromyces marxianus = assay: Antifungal activity against Candida kefyr C 123-2000 after 48 hrs by CLSI M27-A2 method; type: functional; in short: as §1
Candida albicans [12] = assay: Antifungal activity against Candida albicans ATCC 10231 pre-incubated for 1 day analysed after 24 hrs by CLSI M27-A2 method; type: functional; in short: as §2
Candida albicans [13] = assay: Antifungal activity against Candida albicans ATCC 10231 after 48 hrs by CLSI M27-A2 method; type: functional; settings: ATCC 10231, 48 h; in short: as §1
Candida albicans [14] = assay: Antifungal activity against Candida albicans ATCC 10231 pre-incubated for 3 days analysed after 24 hrs by CLSI M27-A2 method; type: functional; in short: as §2
Candida albicans [15] = assay: Antifungal activity against Candida albicans ATCC 10231 preincubated for 7 days analysed after 24 hrs by CLSI M27-A2 method; type: functional; in short: as §2
Candida albicans [16] = assay: Antifungal activity against Candida albicans C 130-2000 after 48 hrs by CLSI M27-A2 method; type: functional; in short: as §1

MIC (Candida tropicalis) [µg/mL] | MIC (Candida albicans [1]) [µg/mL] | MIC (Candida albicans [2]) [µg/mL] | MIC (Candida albicans [3]) [µg/mL] | MIC (Pichia kudriavzevii) [µg/mL] | MIC (Nakaseomyces glabratus) [µg/mL] | MIC (Candida albicans [8]) [µg/mL] | MIC (Candida albicans [9]) [µg/mL] | MIC (Candida albicans [10]) [µg/mL] | MIC (Candida parapsilosis) [µg/mL] | MIC (Clavispora lusitaniae) [µg/mL] | MIC (Candida albicans [11]) [µg/mL] | MIC (Torulaspora delbrueckii) [µg/mL] | MIC (Kluyveromyces marxianus) [µg/mL] | MIC (Candida albicans [13]) [µg/mL] | MIC (Candida albicans [16]) [µg/mL] | Structure (SMILES) | MFC (Candida tropicalis) [µg/mL] | MFC (Candida albicans [3]) [µg/mL] | MFC (Pichia kudriavzevii) [µg/mL] | Activity (Candida albicans [4]) | also measured
7.81 (≈ 45.1 µM) | 3.9 (≈ 22.5 µM) | 125 (≈ 722 µM) | 0.97 (≈ 5.6 µM) | 1.95 (≈ 11.3 µM) | 1.95 (≈ 11.3 µM) | 0.48 (≈ 2.77 µM) | 0.97 (≈ 5.6 µM) | 0.97 (≈ 5.6 µM) | 1.95 (≈ 11.3 µM) | 3.9 (≈ 22.5 µM) | 0.48 (≈ 2.77 µM) | 1.95 (≈ 11.3 µM) | 1.95 (≈ 11.3 µM) | 3.9 (≈ 22.5 µM) | 0.48 (≈ 2.77 µM) | O=C1C=CC(=O)N1c1ccccc1 | 15.8 (≈ 91 µM) | 1.95 (≈ 11.3 µM) | 1.95 (≈ 11.3 µM) | Active | MIC (Candida albicans [5]): 3.9 µg/mL (≈ 22.5 µM); MFC (Nakaseomyces glabratus): 3.9 µg/mL (≈ 22.5 µM); MIC (Candida albicans [6]): 15.8 µg/mL (≈ 91 µM); MIC (Candida albicans [7]): 62.5 µg/mL (≈ 361 µM); MFC (Candida albicans [8]): 1.95 µg/mL (≈ 11.3 µM); MFC (Candida albicans [9]): 3.9 µg/mL (≈ 22.5 µM); MFC (Candida albicans [10]): 3.9 µg/mL (≈ 22.5 µM); MFC (Candida parapsilosis): 3.9 µg/mL (≈ 22.5 µM); MFC (Clavispora lusitaniae): 7.8 µg/mL (≈ 45 µM); MFC (Candida albicans [11]): 1.95 µg/mL (≈ 11.3 µM); MFC (Torulaspora delbrueckii): 3.9 µg/mL (≈ 22.5 µM); MFC (Kluyveromyces marxianus): 3.9 µg/mL (≈ 22.5 µM); MIC (Candida albicans [12]): 3.9 µg/mL (≈ 22.5 µM); MFC (Candida albicans [13]): 7.8 µg/mL (≈ 45 µM); MIC (Candida albicans [14]): 7.8 µg/mL (≈ 45 µM); MIC (Candida albicans [15]): 500 µg/mL (≈ 2890 µM); MFC (Candida albicans [16]): 1.95 µg/mL (≈ 11.3 µM)
15.8 (≈ 68.7 µM) | 3.9 (≈ 17 µM) | 250 (≈ 1090 µM) | 1.95 (≈ 8.5 µM) | 7.8 (≈ 34 µM) | 1.95 (≈ 8.5 µM) | 0.97 (≈ 4.23 µM) | 0.97 (≈ 4.23 µM) | 0.97 (≈ 4.23 µM) | 1.95 (≈ 8.5 µM) | 3.9 (≈ 17 µM) | 0.97 (≈ 4.23 µM) | 3.9 (≈ 17 µM) | 1.95 (≈ 8.5 µM) | 3.9 (≈ 17 µM) | 1.95 (≈ 8.5 µM) | O=C1C=CC(=O)N1CCCCc1ccccc1 | 32.2 (≈ 141 µM) | 3.9 (≈ 17 µM) | 15.8 (≈ 68.7 µM) | Active | MIC (Candida albicans [5]): 3.9 µg/mL (≈ 17 µM); MFC (Nakaseomyces glabratus): 3.9 µg/mL (≈ 17 µM); MIC (Candida albicans [6]): 31.2 µg/mL (≈ 136 µM); MIC (Candida albicans [7]): 125 µg/mL (≈ 545 µM); MFC (Candida albicans [8]): 1.95 µg/mL (≈ 8.5 µM); MFC (Candida albicans [9]): 1.95 µg/mL (≈ 8.5 µM); MFC (Candida albicans [10]): 1.95 µg/mL (≈ 8.5 µM); MFC (Candida parapsilosis): 7.8 µg/mL (≈ 34 µM); MFC (Clavispora lusitaniae): 3.9 µg/mL (≈ 17 µM); MFC (Candida albicans [11]): 1.95 µg/mL (≈ 8.5 µM); MFC (Torulaspora delbrueckii): 3.9 µg/mL (≈ 17 µM); MFC (Kluyveromyces marxianus): 7.81 µg/mL (≈ 34.1 µM); MIC (Candida albicans [12]): 3.9 µg/mL (≈ 17 µM); MFC (Candida albicans [13]): 7.8 µg/mL (≈ 34 µM); MIC (Candida albicans [14]): 15.8 µg/mL (≈ 68.7 µM); MIC (Candida albicans [15]): 1000 µg/mL (≈ 4360 µM); MFC (Candida albicans [16]): 3.9 µg/mL (≈ 17 µM)

Structure (SMILES) | MIC (Candida tropicalis) [µg/mL] | MIC (Candida albicans [1]) [µg/mL] | MIC (Candida albicans [2]) [µg/mL] | MIC (Candida albicans [3]) [µg/mL] | MIC (Pichia kudriavzevii) [µg/mL] | MIC (Nakaseomyces glabratus) [µg/mL] | MIC (Candida albicans [8]) [µg/mL] | MIC (Candida albicans [9]) [µg/mL] | MIC (Candida albicans [10]) [µg/mL] | MIC (Candida parapsilosis) [µg/mL] | MIC (Clavispora lusitaniae) [µg/mL] | MIC (Candida albicans [11]) [µg/mL] | MIC (Torulaspora delbrueckii) [µg/mL] | MIC (Kluyveromyces marxianus) [µg/mL] | MIC (Candida albicans [13]) [µg/mL] | MIC (Candida albicans [16]) [µg/mL] | MFC (Candida tropicalis) [µg/mL] | MFC (Candida albicans [3]) [µg/mL] | MFC (Pichia kudriavzevii) [µg/mL] | Activity (Candida albicans [4]) | also measured
CC(=O)N1CCN(c2ccc(OCC3COC(Cn4ccnc4)(c4ccc(Cl)cc4Cl)O3)cc2)CC1 (stereo not drawn) [KETOCONAZOLE] | 0.12 (≈ 0.226 µM) | – | – | 6.25 (≈ 11.8 µM) | 50 (≈ 94.1 µM) | 1.56 (≈ 2.94 µM) | 6.25 (≈ 11.8 µM) | 6.25 (≈ 11.8 µM) | 1.56 (≈ 2.94 µM) | 0.78 (≈ 1.47 µM) | 25 (≈ 47 µM) | 12.5 (≈ 23.5 µM) | 0.78 (≈ 1.47 µM) | 0.78 (≈ 1.47 µM) | 0.5 (≈ 0.941 µM) | 6.25 (≈ 11.8 µM) | – | – | – | – | –
